Screens deposited in PubChem by Columbia University Molecular Screening Center.
INS promoter act = activators of insulin promoter-driven GFP, primary screen, imaging, TRM-6 cells, eGFP reporter, cell count. plate-scaled: unstimulated 0, stimulated control 100. activation, % at 2 µM. hit rate 0.81% among 130,000. AID 1296, 2008;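 active = activation at 2 µM above a set limit, confirmed on inspection of the cell images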;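 also: share of cells whose green reporter signal exceeds an intensity cutoff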
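System – human fetal islet-derived TRM-6 cells with tamoxifen-inducible insulin promoter–eGFP reporter · Amount – 1,000 cells per well · Schedule – overnight tamoxifen, then two-day compound incubation at 37 °C · Detection – high-content imaging of fixed cells with Hoechst nuclear stain · Read-out – percent cells above green-intensity threshold, converted to percent activation versus plate controls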
* marks the source's active call; other numbers are inactive results. Only a selection was taken, and hits are over-represented in it overall.

SMILES	INS promoter act
CCC(=O)/C=C1/Sc2ccccc2N1CC	328.6
O=C(N/N=C/C=C/c1ccccc1)c1ccc(Br)cc1	9.7
O=C1/C(=C/c2ccc(N3CCCC3)cc2)NC(=S)N1C1CC1	185.7*
CCC(C)NC(=O)CSc1nnc(-c2cc(-c3cccs3)nc3ccccc23)o1 (stereo unspecified)	-9.4
Cc1cccc(NCC(=O)N/N=C/c2cccc(Br)c2)c1	-2.7
O=C(CSc1nc2ccccc2o1)Nc1ccc(N2CCOCC2)cc1	0.0
COC(=O)C1=NN(c2ccc(Cl)cc2)C2C(=O)N(c3ccccc3OC)C(=O)C12 (stereo unspecified)	-3.3
CCCC(=O)NC(c1ccco1)c1cc([N+](=O)[O-])c2cccnc2c1O (stereo unspecified)	6.7
O=C(/C=C/c1ccc(Cl)cc1)N1CCN(c2ncccn2)CC1	4.3
COc1ccc(C(=O)Nc2cccc(C(=O)NCc3ccco3)c2)cc1	-66.7
CC(C)(C)NS(=O)(=O)c1cc(C(=O)Nc2sccc2C#N)ccc1Cl	0.0
Cn1c(Cc2ccccc2)nnc1SCc1ccc(C(=O)O)cc1	-75.0
COc1cccc(-n2c(SCC(N)=O)nc3c([nH]c4ccccc43)c2=O)c1	252.2*
CCOC(=O)C(Cc1ccc(Cl)cc1Cl)c1ccno1 (stereo unspecified)	0.0
S=C(Nc1ccc(Oc2ccc(NC(=S)NC3CCCCC3)cc2)cc1)NC1CCCCC1	0.0
COc1cccc(CNC(=O)CCC2CCCN(Cc3cc4ccccc4o3)C2)c1 (stereo unspecified)	104.3
O=C(/C=C/c1ccccc1[N+](=O)[O-])N1CCCCC1	-2.7
Cc1ccccc1NC(=O)C1CCN(S(=O)(=O)c2cccs2)CC1	-6.7
CCc1nnc(NC(=O)[C@@H](NC(=O)c2cccc(S(=O)(=O)N(CC)CC)c2)C(C)C)s1	-5.7
CC1(C)CC(=O)C2=C(C1)Nc1cc3c(cc1C2c1ccc(F)cc1)OCO3 (stereo unspecified)	100.0*
O=C(CCN(NC(=O)c1ccccc1)C1=NS(=O)(=O)c2ccccc21)NC1CCCCC1	5.6
Cc1ccccc1NC(=S)N(CCc1c(C)[nH]c2ccc(F)cc12)Cc1cccnc1	0.0
Cc1ccc(-n2nnnc2-c2ccco2)cc1	0.0
CCOc1ccc(-c2nnn(CC(=O)NCc3ccccc3)n2)cc1	-5.6
COC(=O)c1ccccc1NC(=O)c1ccc(-c2cccc(Cl)c2)o1	0.0
SMILES	INS promoter act
COc1ccc(C(=O)Nc2nc3nccc(-c4ccccc4)n3n2)cc1	-7.7
COc1ccc(N/N=C(C)/C(=N/O)C(=O)Nc2ccccc2)cc1	9.1
C=CCSc1nn2c(=O)c3ccccc3nc2s1	130.0*
COc1ccc(S(=O)(=O)Nc2ccc(NC(C)=O)cc2)cc1[N+](=O)[O-]	0.0
COc1cc(/C=N/Nc2nc(N3CCCC3)nc(N3CCCC3)n2)ccc1O	0.0
CCOC(=O)c1sc(NC(=O)c2ccccc2F)c(C(N)=O)c1C	-79.3
CC(C)(C)NC(=O)CSc1nncn1NCc1ccccc1	0.0
N#CC(C#N)=C1C=C2C=C(N3CCCCCC3)CCC2CC1 (stereo unspecified)	222.6*
CC1=CC(C)(C)N2C(=O)C3(N=C(N)NC(Nc4ccccc4)=N3)c3cc(C)cc1c32 (stereo unspecified)	481.3*
C/C(=N\NC(=O)c1ccc(Cl)c(S(=O)(=O)Nc2ccccc2Cl)c1)c1ccncc1	6.5
CC(OC(=O)CCc1nc2ccccc2[nH]c1=O)c1ccccc1 (stereo unspecified)	471.4*
CCCCOc1ccc(CC2CCC(=O)NC2=O)cc1 (stereo unspecified)	-7.1
Cc1ccccc1N1CCN(C(=O)CCN2C(=O)c3ccccc3C2=O)CC1	6.8
COc1cccc(/C=C2\C(=O)C(=O)c3ccccc32)c1	177.8*
Cc1ccc(NC(=O)c2ccc(C(C)(C)C)cc2)cc1-n1cnnn1	7.7
O=c1c2ccccc2nc2sc3ccccc3n12	9.1
